Measured values: ChEMBL document CHEMBL1123221, “Dihydropyridazinone cardiotonics: the discovery and inotropic activity of 1,3-dihydro-3,3-dimethyl-5-(1,4,5,6-tetrahydro-6-oxo-3-pyridazinyl)-2H -indol-2-one” (J Med Chem, 1986)

Key:
[1] = system: Canis familiaris; assay: Evaluated for percent increase in heart rate in anesthetized dogs; type: functional, Canis lupus familiaris
Procedure, shortened: (§1)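 Right ventricular contractility measured by strain-gauge arch at 50 g tension; femoral arterial pressure and heart rate also recorded. Increasing log doses given iv at 5-min intervals, with peak responses recorded. ED50 by linear regression (mean ± SEM). Heart rate and MAP are % changes at the inotropic ED50.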

[2] = species: Felis catus; assay: Compound was evaluated for inotropic activity in cat papillary muscles at concentration of (10e -6)M; type: functional, Papillary muscle
Procedure, shortened: (§2)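 Isolated cat papillary muscles under 1.0 g base-line tension, field-stimulated with square-wave pulses (2.0 ms, 12/min, 20% above threshold). Equilibrated 60 min. Each muscle was checked with 10^-6 M isoproterenol for 3 min and rejected if the response was under 120% of control, then washed and stabilized 30 min. Test compound given cumulatively (10^-7–10^-4 M) at 30-min intervals; contractility increase recorded.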

[3] = system: Canis familiaris; assay: Compound was tested for cardiovascular profile in conscious dogs at dose of 500 ug/kg po; type: functional, Canis lupus familiaris, Heart
Procedure, shortened: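 Conscious, chronically instrumented dogs fasted 18 h; drug or lactose placebo given orally in 000 gelatin capsules. Contractility index was LV dP/dt60 (first derivative of left ventricular pressure at 60 mmHg); heart rate and LV systolic pressure also monitored.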

[4] = species: Felis catus; assay: Compound was evaluated for inotropic activity in cat papillary muscles at concentration of (10e -4)M; type: functional, Muscle tissue; procedure, shortened: as §2
[5] = species: Felis catus; assay: Compound was evaluated for inotropic activity in cat papillary muscles at concentration of (10e -5)M; type: functional, Papillary muscle; procedure, shortened: as §2
[6] = system: Canis familiaris; assay: Evaluated for percent decrease in maximum arterial blood pressure in anesthetized dogs; type: functional, Canis lupus familiaris; procedure, shortened: as §1
[7] = system: Canis familiaris; assay: Tested for cardiovascular contractility in anesthetized dogs; type: functional; conditions: Canis lupus familiaris; procedure, shortened: as §1
[8] = system: Canis familiaris; assay: Compound was evaluated for percent decrease in maximum arterial blood pressure in anesthetized dogs; type: functional, Canis lupus familiaris, Artery; parameters: scale not given: the % may be the effect or the level left
Procedure, shortened: (§3)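 Mongrel dogs of either sex (7–14 kg), pentobarbital-anesthetized (35 mg/kg iv), ventilated, kept at 37–38 °C. Right ventricular contractility measured by strain-gauge arch at 50 g tension; femoral arterial pressure and heart rate also recorded. Increasing log doses given iv at 5-min intervals, with peak responses recorded. ED50 by linear regression (mean ± SEM). Heart rate and MAP are % changes at the inotropic ED50.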

[9] = system: Canis familiaris; assay: Compound was evaluated for percent increase in heart rate in anesthetized dogs; type: functional, Canis lupus familiaris; procedure, shortened: as §3
[10] = system: Canis familiaris; assay: Compound was tested for cardiovascular profile in conscious dogs at dose of 50 ug/kg po
[11] = system: Canis familiaris; assay: Compound was tested for cardiovascular profile in conscious dogs at dose of 25 ug/kg po
[12] = species: Felis catus; assay: Compound was evaluated for inotropic activity in cat papillary muscles at concentration of (10e-6) M; type: functional, Papillary muscle; procedure, shortened: as §2
[13] = species: Felis catus; assay: Compound was evaluated for inotropic activity in cat papillary muscles at concentration of (10e-5) M; type: functional, Papillary muscle; procedure, shortened: as §2
[14] = system: Canis familiaris; assay: Compound was tested for cardiovascular profile in conscious dogs at dose of 400 ug/kg po
[15] = system: Canis familiaris; assay: Compound was tested for cardiovascular profile in conscious dogs at dose of 100 ug/kg po
[16] = Oral bioavailability determined in dog; type: ADME, organism-based, Canis lupus familiaris; conditions: in vivo
[17] = Half-life in dog; conditions: in vivo
[18] = Half-life measured by the effect on contractility after oral administration of 25 ug/kg in dog; conditions: in vivo, 0.025 mg/kg
[19] = system: Canis familiaris; assay: Percent increase in contractility by administration of 500 ug/kg in conscious dog model; type: functional, Canis lupus familiaris
Procedure, shortened: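 Conscious, chronically instrumented dogs fasted 18 h; drug or lactose placebo given orally in 000 gelatin capsules. Contractility index was LV dP/dt60 (first derivative of left ventricular pressure at 60 mmHg); heart rate and LV systolic pressure also monitored. Peak response generally taken 150 min post-dose; mean ± SEM of four experiments.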

SMILES | Increase [1] [%] | Contractile force (% of control) [4] [%] | Decrease [6] [%] | ED50 [7] [mg/kg] | other results
O=C1CCC(c2ccc3c(c2)CCC(=O)N3)=NN1 | 18.5 | 154 | 8.7 | 0.0033 | Control [2]: 150%; Percent of control [3]: 157%; Contractility (% of control) [5]: 156%
CC1CC(c2ccc3c(c2)C(C)(C)C(=O)N3)=NNC1=O (stereo not drawn) | 13 |  | 20 | 0.015 | 
CCC1(CC)C(=O)Nc2ccc(C3=NNC(=O)CC3)cc21 | 8.9 |  | 7.5 | 0.741 | 
CC1CC(=O)NN=C1c1ccc2c(c1)C(C)(C)C(=O)N2C (stereo not drawn) | 21.4 |  | 26 | 0.0044 | 
CN1N=C(c2ccc3c(c2)CC(=O)N3)CCC1=O | 11 |  | 7 | 0.271 | 
CC1CC(=O)NN=C1c1ccc2c(c1)C(C)(C)C(=O)N2 (stereo not drawn) |  |  |  | 0.0032 | Control [8]: 26%; Control [9]: 16%; Control [10]: 150%
CCC1C(=O)Nc2ccc(C3=NNC(=O)CC3)cc21 (stereo not drawn) | 18 |  | 12 | 0.071 | 
O=C1CCC(c2ccc3c(c2)CCCC(=O)N3)=NN1 | 12 | 139 | 18 | 0.0052 | Control [2]: 121%; Percent of control [3]: 131%; Contractility (% of control) [5]: 137%
CN1C(=O)C(C)(C)c2cc(C3=NNC(=O)CC3)ccc21 | 8 |  | 13 | 0.052 | 
CC(=O)Nc1ccc(C2=NNC(=O)CC2C)cc1 (stereo not drawn) | 11.7 | 216 | 16.6 | 0.002 | Control [11]: 170%; Control [12]: 167%; Control [13]: 183%
CC(=O)Nc1ccc(C2=NNC(=O)CC2)cc1 | 5 | 141 | 6 | 0.0116 | Percent of control [3]: 132%; Contractility (% of control) [5]: 128%
CCCC1(C)C(=O)Nc2ccc(C3=NNC(=O)CC3)cc21 (stereo not drawn) | 9.3 |  | 9.6 | 0.0198 | 
CC1C(=O)Nc2ccc(C3=NNC(=O)CC3)cc21 (stereo not drawn) | 8 |  | 21.8 | 0.0096 | Control [11]: 141%
Cc1cc(C2=NNC(=O)CC2)cc2c1NC(=O)C2(C)C | 8.5 |  | 17 | 0.0095 | 
CCC1(C)C(=O)Nc2ccc(C3=NNC(=O)CC3C)cc21 (stereo not drawn) | 11 |  | 20 | 0.0148 | 
CCC1(C)C(=O)Nc2ccc(C3=NNC(=O)CC3)cc21 (stereo not drawn) | 2 |  | 3.1 | 0.022 | Control [14]: 149%
CN1C(=O)CCc2cc(C3=NNC(=O)CC3)ccc21 | 26 |  | 21 | 0.0124 | Control [15]: 134%
CC1(C)CC(=O)Nc2ccc(C3=NNC(=O)CC3)cc21 | 5.9 |  | 15 | 0.086 | Percent of control [3]: 133%
O=C1CCC(c2ccc3c(c2)CC(=O)N3)=NN1 | 5.6 | 152 | 4.3 | 0.024 | Control [2]: 116%; Percent of control [3]: 164%; Contractility (% of control) [5]: 147%
Cc1cc2c(cc1C1=NNC(=O)CC1)C(C)(C)C(=O)N2 | 7.9 |  | 0.5 | 0.04 | 
CC1(C)Cc2cc(C3=NNC(=O)CC3)ccc2NC1=O | 8.5 |  | 3 | 0.021 | Percent of control [3]: 116%
O=C1CCC(c2ccc3c(c2)CCCN3)=NN1 | 37 |  | 12 | 0.257 | 
O=C1CCC(c2ccc(-n3ccnc3)cc2)=NN1 [IMAZODAN] | 9.5 | 173 | 18 | 0.046 | Contractility (% of control) [5]: 147%
CC1(C)C(=O)Nc2ccc(C3=NNC(=O)CC3)cc21 [INDOLIDAN] | 11.8 | 169 | 15.2 | 0.0068 | bioavailability [16]: 100%; Control [2]: 134%; half-life [17]: 14 h; Control [11]: 151%; Contractility (% of control) [5]: 164%; half-life [18]: > 8 h
Cc1[nH]c(=O)c(C#N)cc1-c1ccncc1 [MILRINONE] | 9 | 158 | 8 | 0.037 | Percent of control [3]: 162%; Increase [19]: 62%; Control [13]: 148%
